Screening results (PubChem BioAssay)
Only some compounds are listed: those with a hit (about 5.5% of all), similar ones and a draw of the others.
Cl transport mod = KCC2 (human) Cl- transport modulation. Q9H2X9. KCC2 cells, thallium flux FluoZin-2 fluorescence. B-score of Tl+ flux slope (higher = more flux/activation; lower = inhibition) at 10 µM. 2.2% of 190,000 active;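 active = thallium flux slope and its plate-corrected score both differing from the plate sample mean at a set confidence after two filtering rounds, in either direction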;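 note: slope of fluorescence scaled to starting intensity during 10 to 20 s after thallium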
WT yeast gro inh = growth inhibition of WT yeast, mitochondrial fusion screen; AID 1362; inhibition, % at 10 µM; mitochondrial fusion phenotypic screen, WT strain; 2.1% of 190,000 active; in the data active = inhibition above about 58%; tested in S. cerevisiae
Yeast growth inh = chemicals that inhibit yeast BB579 growth in restrictive medium (lifespan-shortening candidates); inhibition, % at 10 µM; 0.51% of 140,000 active; S. cerevisiae BB579 growth, OD615, 48 h;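 active = inhibition above a set limit, 3 SD over the mean compound inhibition, cut at about 44% in these data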
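Assay system: S. cerevisiae DeaD strain BB579 yeast. Medium: CSMM-D restrictive synthetic medium containing dextrose (glucose). Times: 4 h cell preincubation, 48 h compound exposure, 30 °C humidified. Signal: OD615 turbidity measurement. Benchmarks: positive control amphotericin B 10 µg/mL.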
RAM inhibit = blocks the yeast RAM network; S. cerevisiae dse1pr::URA3 reporter, 5-FOA growth OD615, 2 d; analog-sensitive cbk1-as2 kinase mutant strain; inhibition, % at 50 µM; 1.8% of 190,000 active;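 active = inhibition above a set limit, 3 SD over mean compound inhibition, cut at about 8.4% in these data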;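 note: 0% = DMSO-only wells with no growth and 100% = 10 µM 1-NA-PP1 full growth; inhibition rescues growth on 5-FOA so higher OD means more RAM inhibition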
Yeast lifespan up = yeast lifespan extension. S. cerevisiae growth with nicotinamide, OD615; deaD strain in restrictive glucose medium. inhibition of the nicotinamide effect, % at 10 µM. 0.68% of 130,000 active;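 active = inhibition above a set limit, placed 3 SD over the median of all compounds, cut at about 26% in these data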;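 note: 0% = nicotinamide-treated wells and 100% = cells grown without nicotinamide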
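Test system – modified budding yeast, DeaD strain · Compound – single dose 10 µM compound, 0.25% DMSO · Times – culture preincubation 4 h, compound exposure 48 h, both 30 °C · Detection – optical density (absorbance) at 615 nm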
* hit, by the source's call; i = inactive; . = no result given.

SMILES	Cl transport mod	WT yeast gro inh	Yeast growth inh	RAM inhibit	Yeast lifespan up
O=C(Oc1ccc(Cl)c2cccnc12)c1ccco1	.	6	96*	0	-18
CN=C1S/C(=C\c2ccc(N3CCOCC3)cc2C)C(=O)N1C	0.069	-18	-30	3	-3
COc1ccc(S(=O)(=O)n2nc(OC(C)=O)cc2N)cc1	-0.52	3	.	0	.
COc1ccc(/C=C/C(=O)OCC(=O)NCc2ccco2)c(OC)c1	-0.54	8	.	7	.
CCN(c1ccccc1)c1nc2ccsc2c(=O)s1	0.17	56	-24	8.5*	-14
CN(C)Cc1ccccc1Sc1ccc(Br)cc1	0.22	-12	-20	2	7
COc1ccccc1NC(=S)Nc1ccc2cn[nH]c2c1	-1	-2	.	3	.
O=C(Nc1nnc(-c2ccc(F)cc2)o1)c1cc(Cl)sc1Cl	54*	64	66*	-1	-4
COc1ccc(C)cc1NC(=O)COC(=O)Cc1ccc(-c2ccccc2)cc1	-0.53	47	-3	9.6*	-2
O=C(Cn1c(NCCO)nc2ccccc21)NCCc1ccc(F)cc1	-0.7	9	-6	1	-12
O=C(NC(=S)NCc1ccccc1)c1ccccc1[N+](=O)[O-]	3.4	7	.	2	.
O=C(OCc1ccc2c(c1)OCO2)c1ccc(S(=O)(=O)N2CCCC2)cc1	-0.32	22	-45	1	-10
COCCNc1nc(C)c(C(C)=O)s1	-1.6	-17	.	1	.
CC(=O)OC(c1nc2ccccc2c(=O)n1C1CC2(OC1=O)c1ccccc1N1C(=O)C(C)(C)N(O)C12)C(C)C (configuration not stated)	-0.15	.	.	.	.
COc1ccc(C(=O)NN(C)c2nc(-c3ccccc3)nnc2C(F)(F)F)cc1	.	64*	-25	1	-11
O=C(Nc1nc(-c2ccccc2)cs1)c1ccc(Br)o1	.	63*	-46	4	-9
CNc1oc(-c2ccc(Cl)cc2)nc1P(=O)(c1ccccc1)c1ccccc1	-0.87	62*	-17	5	3
COc1ccc(CCNS(=O)(=O)c2ccc(OC)cc2)cc1	-0.21	74*	-23	1	2
O=C(/C=C/c1ccc(F)cc1)NC(=S)N1CCOCC1	1.7	-3	.	2	.
COC(=O)c1cc(OC)c(OC)cc1NC(=S)Nc1cccc(C(C)=O)c1	0.2	-12	-20	1	40*
CCOc1ccc(N2C(=O)CC(SC(=NC)Nc3ccc(F)cc3)C2=O)cc1 (configuration not stated)	1.1	20	-30	2	.
O=C(N/N=C1\CC2CC=CC12)c1ccc(COc2ccccc2)cc1 (configuration not stated)	-2.8	-2	54*	0	-4
COc1ccc(C(=O)COc2ccc(C)cc2NC(C)=O)cc1	-0.4	.	.	.	.
Oc1cccc(NC(=S)N=Nc2c(O)[nH]c3ccccc23)c1	-0.6	.	.	.	.
COc1cccc2sc(Nc3nnc(-c4cccs4)o3)nc12	58*	33	-50	1	5
SMILES	Cl transport mod	WT yeast gro inh	Yeast growth inh	RAM inhibit	Yeast lifespan up
CCc1cc(-c2n[nH]c(=S)n2C(C)c2ccccc2)cs1 (configuration not stated)	3.9*	55	-50	-1	18
O=C(NC(=S)Nc1ccccc1N1CCCCC1)c1ccco1	20*	73*	-43	1	-6
CCc1cc2c(=O)[nH]c(-c3ccccn3)nc2s1	1.9	47	78*	-1	-6
CC1=CN2C(=N)/C(=C/c3ccco3)C(=O)N=C2S1	4	8	-26	4	-6
Cc1onc(-c2ccccc2)c1C(=O)Nc1nnc(COc2ccc(Cl)cc2)s1	-0.011	63*	-22	3	-15
CSCCCNC(=S)N(C)CC(=O)Nc1ccc(C)cc1	0.44	16	.	3	.
CCC(CO)[n+]1c(C)cc(/C=C2\Sc3ccccc3N2Cc2ccccc2)cc1C (configuration not stated)	i	59*	-17	2	0
Cc1cccc(OCCCSc2nc3ccc(C)cc3[nH]2)c1	-0.32	82*	-36	1	-20
